The source of these data is ChEMBL document CHEMBL1150198, “DNA as an affinity probe useful in the detection and isolation of biologically active natural products” (J Nat Prod, 1991).

In one experiment the test system is Calf thymus DNA. As to the kind of experiment: Binding affinity to calf thymus DNA assessed as reduction in DNA peak by pre-incubation method. In kind it is nucleic-acid assay. Further details: concentration or dose not given beside the values. The following applies: Bos taurus. The essentials:
(§1)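 Nucleic acid at 0.1 mg/ml in water; test substance at 1.0 mg/ml in water or MeOH, mixed 1:1 (v/v) and held at ambient temperature for 5–30 min. 40 or 80 µl injected onto a C18 reversed-phase column equilibrated in H2O-MeOH (80:20), 1 ml/min, with 254 nm detection. The free nucleic-acid peak (~1.2 min) was compared with nucleic acid injected alone.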

The next experiment concerns Nucleic Acid. As to the kind of experiment: Binding affinity to yeast tRNA assessed as reduction in tRNA peak by pre-incubation method. In kind it is nucleic-acid assay. Set-up: concentration or dose not given beside the values. The following applies: Saccharomyces cerevisiae. The essentials:
as §1

Starred links: 1 amine or outer side, 2 acyl side, 3 side chain; linkers in the order of their positions; H or OH if unused. Positions of bridges follow the written chain, without caps; N, C: chain ends. Non-standard residues stand in square brackets, D forms with d. Residues, ends and D or L forms follow the SMILES beside them. Chains are numbered I, II in the order given. Actinocin(9to1) = Cc1c2oc3c(C)ccc(C(=O)[*:1])c3nc-2c(C(=O)[*:2])c(N)c1=O; NMeV = CN[C@H](C(=O)O)C(C)C; Sar = CNCC(=O)O Bounds are passed on as bounds.

With `C=C1C(=O)O[C@H]2[C@H]1[C@@H](O)[C@H](O)C(C)=C1C[C@H]3O[C@@]3(C)[C@@H]12`, the Activity in the experiment on Calf thymus DNA was 30%; in the experiment on Nucleic Acid, < 30%. For `CC[C@]1(O)C[C@H]2CN(CCc3c([nH]c4ccccc34)[C@@](C(=O)OC)(c3cc4c(cc3OC)N(C=O)[C@H]3[C@@](O)(C(=O)OC)[C@H](OC(C)=O)[C@]5(CC)C=CCN6CC[C@]43[C@@H]65)C2)C1` the same measures were > 70% and 100%. For `CC[n+]1c(-c2ccccc2)c2cc(N)ccc2c2ccc(N)cc21` the same measures were 100% and 100%. For `CC[C@]1(O)C[C@@H]2CN(CCc3c([nH]c4ccccc34)[C@@](C(=O)OC)(c3cc4c(cc3OC)N(C)[C@H]3[C@@](O)(C(=O)OC)[C@H](OC(C)=O)[C@]5(CC)C=CCN6CC[C@]43[C@@H]65)C2)C1` the same measures were > 70% and 100%.

Turning to `C=C1C(=O)O[C@@H]2C3O[C@]3(C)CC/C=C(\C)CC[C@@H]12` (stereo partly specified), the results for the Activity in the experiment with Calf thymus DNA and in the experiment on Nucleic Acid were 30% and < 30%, respectively. As to `Cc1c2ccncc2c(C)c2c1[nH]c1ccccc12`, the Activity in the experiment on Calf thymus DNA was > 70%; in the experiment with Nucleic Acid it was 30%. For `COc1cc2c(c(OC)c1OC)-c1ccc(OC)c(=O)cc1[C@@H](NC(C)=O)CC2` the same measures were < 30% and < 30%.

With `COc1cc2c(ccc3c4cc(OC)c(OC)cc4c[n+](C)c23)cc1O`, the Activity with Calf thymus DNA and in the experiment on Nucleic Acid was 100% each time. Take `COc1cc2c(c3c1c(=O)c1ccccc1n3C)C=CC(C)(C)O2`: the Activity with Calf thymus DNA was < 30%.

For `CC(C)=CC(=O)O[C@@H]1C(C)=C2C(=O)C=C(C)[C@]2(O)[C@H]2OC(=O)C[C@@H]2[C@H]1O`, the Activity in the experiment on Calf thymus DNA stood at 30%. With `Cc1c2oc3c(C)ccc(C(=O)N[C@@H]4C(=O)N[C@H](C(C)C)C(=O)N5CCC[C@H]5C(=O)N(C)CC(=O)N(C)[C@@H](C(C)C)C(=O)O[C@@H]4C)c3nc-2c(C(=O)N[C@@H]2C(=O)N[C@H](C(C)C)C(=O)N3CCC[C@H]3C(=O)N(C)CC(=O)N(C)[C@@H](C(C)C)C(=O)O[C@@H]2C)c(N)c1=O` (I: T[dV]P[Sar][NMeV] / II: T[dV]P[Sar][NMeV]; ester I:1-I:C, II:1-II:C; linker I:N-II:N via Actinocin(9to1)), the Activity in the experiment with Calf thymus DNA is 30%; with Nucleic Acid, < 30%. Consider `COc1ccc2c(c1)c1ccnc3ccc(=O)n2c31`, for which, in the experiment on Calf thymus DNA, the Activity is 30%.

For the compound `C=C1C(=O)O[C@H]2[C@H]1[C@@H](O)[C@H](OC(=O)C=C(C)C)C(C)=C1C[C@H]3O[C@@]3(C)[C@@H]12`, the Activity in the experiment on Calf thymus DNA was determined as 30%. On the same count and under the same terms, the same measure for `COc1cccc2c1C(=O)c1c(O)c3c(c(O)c1C2=O)C[C@@](O)(C(C)=O)C[C@@H]3O[C@H]1C[C@H](N)[C@H](O)[C@H](C)O1`: 100%. Turning to `Nc1c2ccccc2nc2ccccc12`, the Activity is > 70% with Calf thymus DNA and 100% in the experiment with Nucleic Acid. For `COC(=O)CC1(O)C=CC(=O)C=C1` the same measures were 30% and < 30%. On the same counts, the results for BLEOMYCIN are < 30% and > 70%. For `COc1cccc2c1C(=O)c1c(O)c3c(c(O)c1C2=O)C[C@@](O)(C(=O)CO)C[C@@H]3O[C@H]1C[C@H](N)[C@H](O)[C@H](C)O1`, the Activity with Calf thymus DNA and in the experiment on Nucleic Acid was 100% throughout.
